Results published in ChEMBL document CHEMBL1156262, “Substituted benzothiophene or benzofuran derivatives as a novel class of bone morphogenetic protein-2 up-regulators: synthesis, structure-activity relationships, and preventive bone loss efficacies in senescence accelerated mice (SAMP6) and ovariectomized rats” (J Med Chem, 2010).
Activity calls are given as the source filed them.

Tests used:
Rattus norvegicus [1] = assay: Induction of bone formation in ovariectomized rat assessed as decrease in trabecular resorption surface percentage at 7.5 mg/kg/day, po after 3 months; format: functional, organism-based; details: Trabecula
Method in brief: (§1)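 Female rats (205–235 g) randomized by body weight, n = 7 per group: sham, ovariectomized with vehicle, ovariectomized with raloxifene 5 mg/kg/day, and ovariectomized with compound at 7.5, 15 or 30 mg/kg/day. All dosing oral for 3 months. Undecalcified proximal tibia sections analysed by histomorphometry, with comparisons against the sham and ovariectomized groups.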

Mus musculus [2] = assay: Induction of BMP2 expression in SAMP6 mouse cartilage cells at 30 mg/kg/day, po after 3 months by immunohistochemical analysis; format: functional, organism-based
Method in brief: (§2)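 SAMP6 mice, 5 months old, male and female, n = 5 per group (3 male, 2 female). Dosed by gavage with compound suspended in 0.5% methylcellulose daily for 3 months; the vehicle group received methylcellulose only. Proximal third of the left femur fixed in 4% neutral paraformaldehyde for 24 h, decalcified in 10% EDTA at 4 °C for 4 weeks, then frozen-sectioned at 5 μm. Stained with rabbit polyclonal anti-BMP-2 and an alkaline phosphatase secondary. BMP-2-positive area was taken as a percentage of bone tissue area, averaged over five fields below the epiphyseal plate.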

Mus musculus [3] = assay: Induction of BMP2 expression in SAMP6 mouse bone marrow stroma at 30 mg/kg/day, po after 3 months by immunohistochemical analysis; format: functional, organism-based; method in brief: as §2
Mus musculus [4] = assay: Induction of bone mineral density in SAMP6 mouse assessed as whole body BMD at 10 mg/kg/day, po measured after 1 month; format: functional, organism-based; details: 30 mg/kg, in the assay text read “30 mg/kg/day” for “10 mg/kg/day”
Method in brief: (§3)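 SAMP6 mice, 5 months old, n = 5 per group, given compound in 0.5% methylcellulose by gavage daily. Dual-energy X-ray absorptiometry under pentobarbital anaesthesia (50 mg/kg ip), animals prone, at 0, 4, 8 and 12 weeks of treatment. Regions of interest were whole body, spine and left hind leg.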

Rattus norvegicus [5] = assay: Induction of bone formation in ovariectomized rat assessed as increase in trabecular bone volume percentage at 15 mg/kg/day, po after 3 months; format: functional, organism-based; details: Trabecula; method in brief: as §1
Mus musculus [6] = assay: Toxicity in SAMP6 mouse assessed as change in 24 hrs food consumption at 30 mg/kg/day, po after 3 months; format: organism-based; parameters: route oral; details: in vivo
Method in brief: (§4)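 SAMP6 mice, n = 5 per group, dosed orally at 30 mg/kg/day in 0.5% methylcellulose for 3 months. Heart, liver, spleen, lung and kidney harvested, weighed and examined histologically. Organ/body weight indexes, body weight, and 24 h water and food intake (g/g body weight) compared with vehicle controls.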

Rattus norvegicus [7] = assay: Toxicity in rat assessed as pathological increase in body weight at 150 mg/kg/day, po after 3 months; format: organism-based; parameters: route oral; details: in vivo
Method in brief: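 Female rats (n = 7) were dosed orally once daily at 150 (mg/kg)/day for 3 months. Body weight, behaviour and fur were observed throughout. At the end, hearts, livers, spleens, lungs and kidneys were sectioned for histological examination of pathological changes.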

Rattus norvegicus [8] = assay: Toxicity in rat assessed as pathological changes in heart at 150 mg/kg/day, po after 3 months by histomorphology; format: organism-based; parameters: route oral; details: in vivo
Method in brief: (§5)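 Rats, n = 7, given oral doses of 150 mg/kg/day for 3 months. Heart, liver, spleen, lung and kidney examined histologically for pathological change.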

Mus musculus [9] = assay: Induction of bone mineral density in SAMP6 mouse assessed as whole body BMD at 30 mg/kg/day, po measured after 2 months
Rattus norvegicus [10] = assay: Toxicity in rat assessed as pathological changes in lung at 150 mg/kg/day, po after 3 months by histomorphology; format: organism-based; parameters: route oral; details: in vivo; method in brief: as §5
Mus musculus [11] = assay: Induction of bone mineral density in SAMP6 mouse assessed as spine BMD at 30 mg/kg/day, po measured first 2 months; format: functional, organism-based; method in brief: as §3
Mus musculus [12] = assay: Toxicity in SAMP6 mouse assessed as pathological changes in lung at 30 mg/kg/day, po after 3 months by histomorphology; format: organism-based; parameters: route oral; details: in vivo; method in brief: as §4
Mus musculus [13] = assay: Toxicity in SAMP6 mouse assessed as pathological changes in kidney at 30 mg/kg/day, po after 3 months by histomorphology; format: organism-based; parameters: route oral; details: in vivo; method in brief: as §4
Mus musculus [14] = assay: Toxicity in SAMP6 mouse assessed as pathological changes in heart at 30 mg/kg/day, po after 3 months by histomorphology; format: organism-based; parameters: route oral; details: in vivo; method in brief: as §4
Rattus norvegicus [15] = assay: Prevention of bone loss in po dosed ovariectomized rat assessed as increase in number, thickness, area and connectivity of trabecula after 3 months by histomorphometry Leica Qwin image analysis; format: functional, organism-based; method in brief: as §1
[16] = Toxicity in ip dosed Kunming mouse assessed as mortality treated for 3 days measured after 17 days; format: organism-based; details: in vivo
Mus musculus [17] = assay: Induction of bone formation in SAMP6 mouse right femora assessed as average osteoid width at 30 mg/kg/day, po measured after 3 months by bone histomorphometry; format: functional
Method in brief: (§6)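 SAMP6 mice, 5 months old, n = 5 per group (3 male, 2 female), randomized by initial BMD. Given compound in 0.5% methylcellulose by gavage daily for 3 months. Proximal third of the right femur fixed in 4% paraformaldehyde, cut as undecalcified sections, and scored by image analysis for histomorphometry.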

Rattus norvegicus [18] = assay: Induction of bone formation in ovariectomized rat assessed as decrease in trabecular resorption surface percentage at 15 mg/kg/day, po after 3 months; format: functional, organism-based; details: Trabecula; method in brief: as §1
Mus musculus [19] = assay: Induction of bone mineral density in SAMP6 mouse assessed as whole body BMD at 30 mg/kg/day, po measured after 3 months; format: functional; method in brief: as §3
Mus musculus [20] = assay: Induction of bone formation in SAMP6 mouse right femora assessed as trabecular resorption surface percentage at 30 mg/kg/day, po measured after 3 months by bone histomorphometry; format: functional, Trabecula; method in brief: as §6
Mus musculus [21] = assay: Toxicity in SAMP6 mouse assessed as pathological changes in liver at 30 mg/kg/day, po after 3 months by histomorphology; format: organism-based; parameters: route oral; details: in vivo; method in brief: as §4
Rattus norvegicus [22] = assay: Induction of bone formation in ovariectomized rat assessed as increase in trabecular bone volume percentage at 7.5 mg/kg/day, po after 3 months; format: functional, organism-based; details: Trabecula; method in brief: as §1
Rattus norvegicus [23] = assay: Toxicity in rat assessed as pathological changes in liver at 150 mg/kg/day, po after 3 months by histomorphology; format: organism-based; parameters: route oral; details: in vivo; method in brief: as §5
Mus musculus [24] = assay: Toxicity in SAMP6 mouse assessed as change in 24 hrs water consumption at 30 mg/kg/day, po after 3 months; format: organism-based; parameters: route oral; details: in vivo; method in brief: as §4
Rattus norvegicus [25] = assay: Prevention of bone loss in ovariectomized rat assessed as increase in number, thickness, area and connectivity of trabecula at 30 mg/kg/day, po after 3 months by histomorphometry Leica Qwin image analysis; format: functional, organism-based; method in brief: as §1
Mus musculus [26] = assay: Induction of bone mineral density in SAMP6 mouse assessed as spine BMD at 30 mg/kg/day, po measured after 3 months; format: functional; method in brief: as §3
Mus musculus [27] = assay: Induction of BMP2 expression in SAMP6 mouse osteoblast at 30 mg/kg/day, po after 3 months by immunohistochemical analysis; format: functional, organism-based; method in brief: as §2
Rattus norvegicus [28] = assay: Induction of bone formation in ovariectomized rat assessed as decrease in trabecular resorption surface percentage at 30 mg/kg/day, po after 3 months; format: functional, organism-based; details: Trabecula; method in brief: as §1
Mus musculus [29] = assay: Toxicity in SAMP6 mouse assessed as pathological changes in spleen at 30 mg/kg/day, po after 3 months by histomorphology; format: organism-based; parameters: route oral; details: in vivo; method in brief: as §4
Rattus norvegicus [30] = assay: Prevention of bone loss in ovariectomized rat assessed as increase in number, thickness, area and connectivity of trabecula at 15 mg/kg/day, po after 3 months by histomorphometry Leica Qwin image analysis; format: functional, organism-based; method in brief: as §1

CC(=O)c1cc2ccccc2s1
5.55 µm: Activity (Mus musculus [17])
0.068 g/cm2: Activity (Mus musculus [19])
inactive: Activity (Mus musculus [2])
> 1580 mg/kg: LD50 at 408 h [16]
active: Activity (Rattus norvegicus [1]) | Activity (Mus musculus [3]) | Activity (Mus musculus [4]) | Activity (Rattus norvegicus [5]) | Activity (Mus musculus [9]) | Activity (Mus musculus [11]) | Activity (Rattus norvegicus [15]) Dose-dependent effect | Activity (Rattus norvegicus [18]) | Activity (Rattus norvegicus [22]) | Activity (Rattus norvegicus [25]) | Activity (Mus musculus [27]) | Activity (Rattus norvegicus [28]) | Activity (Rattus norvegicus [30])
0.086 g/cm2: Activity (Mus musculus [26])
7.09%: Activity (Mus musculus [20])
Non-toxic: Activity (Mus musculus [6]) | Activity (Rattus norvegicus [7]) | Activity (Rattus norvegicus [8]) | Activity (Rattus norvegicus [10]) | Activity (Mus musculus [12]) | Activity (Mus musculus [13]) | Activity (Mus musculus [14]) | Activity (Mus musculus [21]) | Activity (Rattus norvegicus [23]) | Activity (Mus musculus [24]) | Activity (Mus musculus [29])
